Experimental data: ChEMBL document CHEMBL4043283, “Discovery and Preclinical Development of IIIM-290, an Orally Active Potent Cyclin-Dependent Kinase Inhibitor” (J Med Chem, 2018)
In brackets after ≈: the same amount, converted by molar mass. Activity calls are given as the source filed them. No cut-off for these calls is given here.

Legend:
Kidney = assay: Drug uptake in BALB/c mouse kidney at 30 mg/kg, po after 8 hrs; format: ADME, organism-based; details: in vivo
Salmonella typhimurium [1] = assay: Mutagenicity in Salmonella typhimurium TA100 at 50 ug/plate in presence of liver S9 fraction by Ames test; format: toxicity; details: salmonella enterica subsp. enterica serovar typhimurium
MIA PaCa-2 [2] = assay: Disruption of mitochondrial membrane potential in human MIAPaCa2 cells by Rh123 dye-based assay; format: functional, cell-based
[3] = Half life in rat liver microsomes at 100 uM after 30 mins by LC-MS/MS analysis; format: ADME, microsome
In short: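 Parent loss followed over time to give half-life, with NADPH as cofactor for microsomal phase I metabolism.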

PANC-1 = assay: Growth inhibition of human PANC1 cells after 48 hrs by MTT assay; format: functional; details: PANC-1, 48 h
In short: (§1)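 Cancer cell lines sourced from the National Cancer Institute (USA). Cells kept in appropriate growth medium at 37 °C, 95% humidity, 5% CO2. Antiproliferation read by tetrazolium (MTT) assay. GI50 values were determined only for compounds selected after an initial single-concentration screen.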

NCI-H522 = assay: Growth inhibition of human NCI-H522 cells after 48 hrs by MTT assay; format: functional; details: NCI-H522, 48 h; in short: as §1
Caco-2 = assay: Growth inhibition of human Caco2 cells after 48 hrs by MTT assay; format: functional; details: Caco-2, 48 h; in short: as §1
[4] = Half life in dog hepatocytes at 3 uM after 180 mins by LC-MS/MS analysis; format: ADME, cell-based, Canis lupus familiaris, Hepatocyte
[5] = Toxicity in po dosed Swiss albino mouse allografted with Swiss mouse EAC administered for 9 day; format: organism-based; details: in vivo
[6] = Half life in rat hepatocytes at 3 uM after 180 mins by LC-MS/MS analysis; format: ADME, cell-based, Hepatocyte
[7] = Pancreas to plasma partition coefficient, Kp of the compound in Sprague-Dawley rat at 30 mg/kg, po measured at 8 hrs; format: ADME, organism-based; details: pancreas and plasma
Mus musculus [8] = assay: Toxicity in Swiss albino mouse allografted with Swiss mouse EAC assessed as mortality at 70 to 100 mg/kg, po administered for 9 day; format: organism-based; details: in vivo, 216 h
[9] = AUC in BALB/c mouse at 10 mg/kg, po by LC-MS/MS analysis; format: ADME, organism-based; details: in vivo
MIA PaCa-2 [10] = assay: Growth inhibition of human MIAPaCa2 cells at 10 uM after 48 hrs by MTT assay relative to control; format: functional; details: MIA PaCa-2, 48 h, read-out: GI
In short: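 Single-concentration primary screen at 10 μM by MTT assay. Cells were NCI-sourced cancer lines grown in appropriate medium at 37 °C, 95% humidity, 5% CO2. Growth inhibition is expressed relative to control.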

[11] = Tmax in Sprague-Dawley rat at 30 mg/kg, po by LC-MS/MS analysis; format: ADME, organism-based; details: in vivo
[12] = target: T1, Cyclin-dependent kinase 5/CDK5 activator 1 (Homo sapiens, UniProt Q00535); assay: Inhibition of CDK5/cyclin p35 (unknown origin) after 30 mins in presence of [33P]-gamma-ATP by filter binding assay; format: protein-complex assay
MCF7 = assay: Growth inhibition of human MCF7 cells after 48 hrs by MTT assay; format: functional; details: MCF7, 48 h; in short: as §1
[13] = Intrinsic clearance in human liver microsomes assessed per mg of protein at 100 uM after 30 mins by LC-MS/MS analysis; format: ADME, microsome; details: read-out: CLH
Salmonella typhimurium [14] = assay: Mutagenicity in Salmonella typhimurium TA1537 at 50 ug/plate in absence of liver S9 fraction by Ames test; format: toxicity; details: salmonella enterica subsp. enterica serovar typhimurium
Salmonella typhimurium [15] = assay: Mutagenicity in Salmonella typhimurium TA98 at 50 ug/plate in presence of liver S9 fraction by Ames test; format: toxicity; details: salmonella enterica subsp. enterica serovar typhimurium
Salmonella typhimurium [16] = assay: Mutagenicity in Salmonella typhimurium TA1537 at 50 ug/plate in presence of liver S9 fraction by Ames test; format: toxicity; details: salmonella enterica subsp. enterica serovar typhimurium
[17] = target: Cyclin-dependent kinase 4/cyclin D1 (Homo sapiens) (UniProt P11802+P24385); assay: Inhibition of full length wild type human CDK4/cyclin D1 expressed in mammalian expression system at 0.5 uM by KINOMEscan method relative to control
In short: (§2)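 Competition binding screen (KINOMEscan) at 0.5 μM; primary binding read out as % of control, lower values indicating stronger interaction.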

[18] = Cmax in BALB/c mouse at 10 mg/kg, po by LC-MS/MS analysis; format: ADME, organism-based; parameters: dose 10 mg/kg, route oral; details: in vivo
[19] = Pancreas to plasma partition coefficient, Kp of the compound in BALB/c mouse at 30 mg/kg, po measured at 0.5 hrs; format: ADME, organism-based; details: pancreas and plasma
[20] = Growth inhibition of human HEK293 cells after 48 hrs by MTT assay; format: cell-based
Mus musculus [21] = assay: Toxicity in CD1 nude mouse xenografted with human MIAPaCa2 cells assessed as change in body weight at 25 to 50 mg/kg, po qd administered on day 10 to 25 post tumor inoculation; format: organism-based; details: in vivo
[22] = Half life in human liver microsomes at 100 uM after 30 mins by LC-MS/MS analysis; format: ADME, microsome
A-431 = assay: Growth inhibition of human A431 cells after 48 hrs by MTT assay; format: functional; details: A-431, 48 h; in short: as §1
CDK6/cyclin D1 = CDK6/cyclin D1 (Homo sapiens, UniProt Q00534); assay: Inhibition of CDK6/cyclin D1 (unknown origin) after 30 mins in presence of [33P]-gamma-ATP by filter binding assay; format: protein-complex assay
[23] = Chemical stability of compound in SGF at pH 1.2 assessed as parent compound remaining after 8 hrs by HPLC method; format: physicochemical; details: read-out: Stability
HCT-116 = assay: Antitumor activity against human HCT116 cells xenografted in CD1 nude mouse assessed as tumor growth inhibition at 25 mg/kg, po qd administered on day 10 to 25 post tumor inoculation; format: functional, organism-based
786-0 = assay: Growth inhibition of human 786-0 cells after 48 hrs by MTT assay; format: functional; details: 786-0, 48 h; in short: as §1
[24] = target: T1, Cyclin-dependent kinase 5/CDK5 activator 1; assay: Inhibition of CDK5/cyclin p25 (unknown origin) after 30 mins in presence of [33P]-gamma-ATP by filter binding assay; format: protein-complex assay
MOLT-4 = assay: Growth inhibition of human MOLT4 cells after 48 hrs by MTT assay; format: functional; details: MOLT-4, 48 h; in short: as §1
Liver = assay: Intrinsic clearance in rat liver S9 fraction assessed per mg of protein preincubated for 5 mins followed by NADPH addition measured after 30 mins by LC-MS/MS analysis; format: ADME, tissue-based; details: s9, 0.5 h
[25] = Thermodynamic equilibrium solubility of compound in PBS at pH 7.4 after 5 hrs by shake flask method; format: physicochemical; details: read-out: Therm_solubility
MIA PaCa-2 [26] = assay: Induction of apoptosis in human MIAPaCa2 cells assessed as caspase-7 cleavage by Western blot method; format: functional, cell-based
In short: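 Lysate protein quantified against a BSA standard; 70 μg resolved by SDS-PAGE, transferred to PVDF overnight at 4 °C, 30 V; blocked 1 h in 5% nonfat milk/TBST; primary antibodies 2–4 h, HRP anti-mouse secondary 1 h; ECL detection on X-ray film.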

HL-60 = assay: Growth inhibition of human HL60 cells after 48 hrs by MTT assay; format: functional; details: HL-60, 48 h; in short: as §1
[27] = target: Serine/threonine-protein kinase ICK (Homo sapiens) (UniProt Q9UPZ9); assay: Inhibition of partial length wild type human ICK expressed in mammalian expression system at 0.5 uM by KINOMEscan method relative to control; in short: as §2
Serine/threonine-protein kinase ICK (Homo sapiens), sequence (Q9UPZ9 whole entry): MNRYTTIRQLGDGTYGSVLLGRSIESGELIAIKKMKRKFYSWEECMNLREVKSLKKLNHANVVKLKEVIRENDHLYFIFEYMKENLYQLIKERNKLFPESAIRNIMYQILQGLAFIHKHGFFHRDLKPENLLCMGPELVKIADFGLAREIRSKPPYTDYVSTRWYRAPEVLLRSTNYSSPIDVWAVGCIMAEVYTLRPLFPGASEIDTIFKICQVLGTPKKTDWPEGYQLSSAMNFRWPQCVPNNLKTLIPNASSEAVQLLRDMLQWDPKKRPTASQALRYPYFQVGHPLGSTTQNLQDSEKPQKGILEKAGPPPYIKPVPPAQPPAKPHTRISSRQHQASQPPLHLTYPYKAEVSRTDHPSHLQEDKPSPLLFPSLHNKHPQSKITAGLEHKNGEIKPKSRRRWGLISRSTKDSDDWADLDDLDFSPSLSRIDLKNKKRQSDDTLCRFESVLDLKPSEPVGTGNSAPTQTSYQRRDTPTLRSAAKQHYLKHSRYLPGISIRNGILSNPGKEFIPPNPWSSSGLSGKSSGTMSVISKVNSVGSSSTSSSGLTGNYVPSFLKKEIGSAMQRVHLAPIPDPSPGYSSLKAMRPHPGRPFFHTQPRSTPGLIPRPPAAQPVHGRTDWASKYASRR

T1 sequence (Q00535 whole entry): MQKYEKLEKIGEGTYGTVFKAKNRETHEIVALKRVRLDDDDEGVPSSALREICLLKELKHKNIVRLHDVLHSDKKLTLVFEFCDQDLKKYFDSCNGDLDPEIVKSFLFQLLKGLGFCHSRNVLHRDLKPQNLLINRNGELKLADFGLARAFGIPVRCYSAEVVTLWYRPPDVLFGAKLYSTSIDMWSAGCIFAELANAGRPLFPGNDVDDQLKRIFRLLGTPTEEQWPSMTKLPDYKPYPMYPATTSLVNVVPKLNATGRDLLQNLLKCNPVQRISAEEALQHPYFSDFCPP
T1 sequence (Q15078 whole entry, further chain): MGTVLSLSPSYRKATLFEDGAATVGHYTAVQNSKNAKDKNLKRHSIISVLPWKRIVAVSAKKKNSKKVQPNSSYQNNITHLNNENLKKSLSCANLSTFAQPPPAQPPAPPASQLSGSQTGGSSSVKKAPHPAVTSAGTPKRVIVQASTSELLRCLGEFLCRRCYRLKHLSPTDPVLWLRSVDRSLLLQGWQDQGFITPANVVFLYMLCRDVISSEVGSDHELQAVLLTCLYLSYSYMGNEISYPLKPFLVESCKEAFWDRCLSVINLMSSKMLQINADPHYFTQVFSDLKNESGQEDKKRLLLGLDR
CDK6/cyclin D1, sequence (P24385 whole entry): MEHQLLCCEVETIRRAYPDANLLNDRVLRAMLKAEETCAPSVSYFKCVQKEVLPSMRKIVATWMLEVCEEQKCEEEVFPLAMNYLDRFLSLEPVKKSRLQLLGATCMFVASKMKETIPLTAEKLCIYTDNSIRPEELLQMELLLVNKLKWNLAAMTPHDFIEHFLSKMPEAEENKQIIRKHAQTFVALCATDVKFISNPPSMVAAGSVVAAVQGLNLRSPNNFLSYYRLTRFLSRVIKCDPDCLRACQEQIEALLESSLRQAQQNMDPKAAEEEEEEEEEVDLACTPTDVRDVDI
CDK6/cyclin D1, sequence (Q00534 whole entry): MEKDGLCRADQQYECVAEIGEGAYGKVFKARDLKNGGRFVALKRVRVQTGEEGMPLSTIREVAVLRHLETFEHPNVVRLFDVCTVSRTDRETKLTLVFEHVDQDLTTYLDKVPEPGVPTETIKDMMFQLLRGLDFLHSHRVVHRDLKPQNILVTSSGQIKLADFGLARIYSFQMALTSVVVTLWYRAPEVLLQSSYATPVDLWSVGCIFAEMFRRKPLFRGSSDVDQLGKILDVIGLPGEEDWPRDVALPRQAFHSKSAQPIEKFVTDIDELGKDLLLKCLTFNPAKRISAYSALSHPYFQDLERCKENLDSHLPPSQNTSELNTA

## CN1CC[C@H](c2c(O)cc(O)c3c(=O)cc(/C=C/c4c(Cl)cccc4Cl)oc23)[C@H](O)C1
Kidney
  Drug uptake: Active
Salmonella typhimurium [1]
  Activity: Non-Toxic
MIA PaCa-2 [2]
  Activity: Active
[3]
  half-life at 100 µM: > 0.5 h
PANC-1
  GI50: 4 µM
NCI-H522
  GI50: 5 µM
Caco-2
  GI50: 7 µM
[4]
  half-life at 3 µM: 4.68 h
[5]
  MTD at 216 h: 100 mg/kg
[6]
  half-life at 3 µM: 6.27 h
[7]
  Kp at 8 h: 10.5
Mus musculus [8]
  Activity: Non-Toxic
[9]
  AUC: 2.41 µM·h
MIA PaCa-2 [10]
  inhibition of growth at 10 µM: 88%
[11]
  Tmax: 1 h
[12]
  IC50: 0.0157 µM
MCF7
  GI50: 4 µM
[13]
  microsomal CLint at 100 µM: < 8.6 µL/min/mg
Salmonella typhimurium [14]
  Activity: Non-Toxic
Salmonella typhimurium [15]
  Activity: Non-Toxic
Salmonella typhimurium [16]
  Activity: Non-Toxic
[17]
  inhibition: > 98%
[18]
  Cmax: 670 to 1290 nM
[19]
  Kp at 0.5 h: 14.2
[20]
  GI50 at 48 h: 22 µM
Mus musculus [21]
  Activity: Non-Toxic
[22]
  half-life at 100 µM: > 0.5 h
A-431
  GI50: 8 µM
CDK6/cyclin D1
  IC50: 0.045 µM
[23]
  remaining at 8 h: 100%
HCT-116
  TGI: inactive
786-0
  GI50: 6 µM
[24]
  IC50: 0.0155 µM
MOLT-4
  GI50: 0.5 µM
Liver
  CLint: 45 µL/min/mg
[25]
  solubility thermodynamic at 5 h: 2.29 µg/mL (≈ 4.95 µM)
MIA PaCa-2 [26]
  Activity: Dose-dependent effect
HL-60
  GI50: 0.9 µM
[27]
  inhibition: > 98%
